What was measured:
[1] = biological target: T1, Phosphotyrosine protein phosphatase (Mycobacterium tuberculosis, UniProt A0A045ISB3); experiment: Inhibition of Mycobacterium tuberculosis H37Rv His-tagged ptpB expressed in Escherichia coli BL21(DE3) using pNPP as substrate preincubated for 15 mins followed by substrate addition and measured after 15 mins
T1 sequence (A0A045ISB3 whole entry): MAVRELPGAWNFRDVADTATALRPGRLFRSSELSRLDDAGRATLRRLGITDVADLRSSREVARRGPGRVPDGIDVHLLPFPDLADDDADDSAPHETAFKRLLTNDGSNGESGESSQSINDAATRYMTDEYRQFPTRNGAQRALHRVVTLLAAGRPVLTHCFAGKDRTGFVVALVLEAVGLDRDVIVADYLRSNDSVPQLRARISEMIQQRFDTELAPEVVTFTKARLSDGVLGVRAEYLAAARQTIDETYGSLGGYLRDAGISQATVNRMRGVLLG

[2] = tested on: J774.A1; experiment: Cytotoxicity against mouse J774A.1 cells assessed as reduction in cell viability at 50 to 150 uM after 24 hrs by MTT assay; format: cell-based; settings: j774.a1, 24 h
Procedure, shortened: (§1)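 MTT viability assay in J774A.1 cells seeded at 6 × 10^3/well and adhered overnight. Inhibitor in DMSO or DMSO only added for 24 h. MTT (5 mg/mL in PBS) added for 4 h, formazan dissolved in DMSO with Sorensen's glycine buffer, absorbance read at 570 nm.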

[3] = biological target: T2, Tyrosine-protein phosphatase non-receptor type 1 (Homo sapiens, UniProt P18031); experiment: Inhibition of human PTP1B using pNPP as substrate preincubated for 15 mins followed by substrate addition and measured after 15 mins
T2 sequence (P18031 whole entry): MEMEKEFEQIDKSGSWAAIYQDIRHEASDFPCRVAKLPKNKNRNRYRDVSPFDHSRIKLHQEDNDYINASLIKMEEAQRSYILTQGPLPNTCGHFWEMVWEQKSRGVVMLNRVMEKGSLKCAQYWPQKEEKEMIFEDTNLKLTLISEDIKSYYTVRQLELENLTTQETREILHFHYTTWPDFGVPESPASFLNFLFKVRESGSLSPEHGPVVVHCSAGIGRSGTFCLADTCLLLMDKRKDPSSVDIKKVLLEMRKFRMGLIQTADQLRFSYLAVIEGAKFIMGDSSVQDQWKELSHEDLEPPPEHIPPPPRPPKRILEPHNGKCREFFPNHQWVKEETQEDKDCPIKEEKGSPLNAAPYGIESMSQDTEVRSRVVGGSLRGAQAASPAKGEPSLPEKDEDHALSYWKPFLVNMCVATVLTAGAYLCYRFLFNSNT

[4] = Inhibition of Mycobacterium tuberculosis H37Rv His-tagged ptpA expressed in Escherichia coli BL21(DE3) using pNPP as substrate preincubated for 15 mins followed by substrate addition and measured after 15 mins
Procedure, shortened: (§2)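 His-tagged MptpA/MptpB expressed in E. coli BL21(DE3); VHR and hPTP1B purified as GST fusions with the tag cleaved. 0.5 μg protein in Tris/BisTris/acetate buffer (pH 7 MptpB, 6.5 MptpA, 6 hPTP1B, 5 VHR) with compound at 0–250 μM, 15 min at room temperature. pNPP added to 0.35 mM for 15 min, quenched with NaOH, read at 405 nm against a pNP curve. No-enzyme blanks.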

[5] = biological target: Dual specificity protein phosphatase 3 (Homo sapiens, UniProt P51452); experiment: Inhibition of human VHR using pNPP as substrate preincubated for 15 mins followed by substrate addition and measured after 15 mins; procedure, shortened: as §2
[6] = tested on: J774.A1; experiment: Cytotoxicity against mouse J774A.1 cells assessed as reduction in cell viability at >100 uM after 24 hrs by MTT assay; format: cell-based; settings: j774.a1, 24 h; procedure, shortened: as §1

Chain of Dual specificity protein phosphatase 3 (P51452 whole entry): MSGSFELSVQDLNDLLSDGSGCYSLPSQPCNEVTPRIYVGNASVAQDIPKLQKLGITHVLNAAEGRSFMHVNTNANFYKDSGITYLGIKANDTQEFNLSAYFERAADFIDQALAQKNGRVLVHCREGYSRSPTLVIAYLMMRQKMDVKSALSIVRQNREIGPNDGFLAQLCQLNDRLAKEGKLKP

O=C(O)c1noc(-c2ccccc2)c1-c1cccc(-c2ccc(O)c(Cl)c2)c1
IC50 [1]: 0.9 µM
Activity [2]: Non-Toxic
IC50 [3]: 213 µM
IC50 [4]: 23.5 µM
IC50 [5]: 18.7 µM
Activity [6]: > 23%

O=C(O)c1noc(-c2ccccc2)c1-c1cccc(-c2cc(Cl)c(O)c([N+](=O)[O-])c2)c1
Activity [2]: Non-Toxic
IC50 [3]: 313 µM
IC50 [4]: 30.2 µM
IC50 [5]: 13 µM

O=C(O)c1noc(-c2ccccc2)c1-c1cccc(-c2cccc(O)c2)c1
IC50 [3]: > 100 µM
IC50 [4]: 95 µM
IC50 [5]: 59 µM
